Screening results as filed in PubChem.
In the library only some 2.4% were active in any assay of this set; here they are far more common.
ERAP1 inh: human ERAP1 aminopeptidase inhibitors, primary screen, biochemical, single point, plate reader; recombinant ERAP1, Leu-AMC fluorescence, 60 min; inhibition, % at 10.7 µM; actives 0.15% (n = 340,000); AID 652197, 2013;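 active = mean replicate inhibition of at least 30%, or all replicates individually reaching that 30% level; inactive = mean below 30% and not every replicate reaching it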;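 note: 0% = neutral control wells and 100% = L-leucinethiol positive control wells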
Target sequence (Q9NZ08 whole entry, looked up): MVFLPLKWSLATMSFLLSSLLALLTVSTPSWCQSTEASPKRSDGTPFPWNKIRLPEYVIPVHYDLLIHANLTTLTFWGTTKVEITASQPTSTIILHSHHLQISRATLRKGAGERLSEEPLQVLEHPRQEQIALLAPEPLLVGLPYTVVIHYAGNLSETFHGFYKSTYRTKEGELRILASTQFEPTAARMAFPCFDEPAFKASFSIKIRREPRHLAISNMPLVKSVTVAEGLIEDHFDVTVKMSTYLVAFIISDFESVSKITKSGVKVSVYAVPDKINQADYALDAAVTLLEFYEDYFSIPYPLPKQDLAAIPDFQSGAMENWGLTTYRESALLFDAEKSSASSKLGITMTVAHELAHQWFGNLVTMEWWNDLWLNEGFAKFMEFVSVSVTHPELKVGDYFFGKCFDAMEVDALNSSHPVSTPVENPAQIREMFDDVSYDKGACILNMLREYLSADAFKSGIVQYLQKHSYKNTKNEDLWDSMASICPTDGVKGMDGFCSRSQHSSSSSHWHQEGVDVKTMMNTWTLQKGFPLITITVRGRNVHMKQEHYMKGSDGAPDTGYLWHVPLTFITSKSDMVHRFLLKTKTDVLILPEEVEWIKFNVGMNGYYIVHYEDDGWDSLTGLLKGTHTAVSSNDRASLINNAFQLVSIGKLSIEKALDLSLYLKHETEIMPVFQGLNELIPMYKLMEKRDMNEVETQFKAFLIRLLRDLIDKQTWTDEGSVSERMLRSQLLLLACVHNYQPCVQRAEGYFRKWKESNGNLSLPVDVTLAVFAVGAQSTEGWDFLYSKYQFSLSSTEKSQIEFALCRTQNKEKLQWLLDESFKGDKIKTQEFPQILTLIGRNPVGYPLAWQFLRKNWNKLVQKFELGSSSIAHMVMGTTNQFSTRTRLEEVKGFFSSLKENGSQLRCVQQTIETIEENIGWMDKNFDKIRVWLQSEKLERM
Ecoli rRNA inh: reduced GFP signal of wild-type E. coli, primary screen, bacterial rRNA inhibitor project, GFP/RFP fluorescence, OD600, single point; E. coli WT GFP vs humanized-ribosome RFP mutants, 24 h; stronger effect = lower value; DMSO median 0, no signal -100; GFP signal change (wild-type ribosome), % (concentration not given with the values); actives 1.6% (n = 350,000);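 active = significant combined selectivity score with lowered wild-type GFP, culture density cut under 30%, mutant RFP and density less affected; inactive = any of these conditions unmet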
CASP6 VEID inh: human caspase-6 inhibitors, primary screen, biochemical, VEID-R110 fluorescence, single point, set 2; actives 0.53% (n = 350,000); P55212; inhibition, % at 12.5 µM; purified caspase-6, Z-VEID-R110 cleavage fluorescence;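 active = mean inhibition across replicates at least about 35%, with every replicate also reaching that limit, limit read from the data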;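 note: 0% = median of neutral control wells and 100% = no fluorescence left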
ARNT-TACC3 inh: disruptors of ARNT/TACC3 protein interaction, primary screen, biochemical, AlphaScreen, single concentration; AID 623870, 2012; inhibition, % at 9.99 µM; Transforming acidic coiled-coil-containing protein 3 (Homo sapiens), Q9Y6A5; AlphaScreen His-ARNT PAS-B/GST-TACC3 binding, luminescence; TACC3 fragment carries E629A point mutation; actives 0.66% (n = 390,000);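 active = mean inhibition of replicates at least 50% and at least half of replicates each reaching 50%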;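 note: 0% = complete ARNT plus TACC3 wells and 100% = ARNT alone without TACC3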
PGC1a acetyl inh: inhibitors of PGC1a acetylation signal, primary screen, cell-based, U2OS, AlphaScreen, inhibitor mode. AlphaScreen anti-acetyl-lysine; with virally co-expressed GCN5 acetyltransferase. inhibition, % at 15.6 µM. actives 0.17% (n = 350,000). AID 651687, 2012;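 active = every replicate shows inhibition of at least 40%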;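 note: 0% = neutral control wells and 100% = positive control wells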
S100A4 inh HTS: inhibitors of S100A4-myosin IIA peptide binding, primary screen, biochemical, fluorescence polarization, TAMRA-MyoIIA peptide | Protein S100-A4 (Homo sapiens), P26447 | inhibition, % at 10.7 µM | actives 0.14% (n = 360,000) | AID 652163, 2013;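 active = mean inhibition of at least 70% across replicates, with every replicate also reaching that level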
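incubation = readout 5 min after mixing, signal stable up to 60 min | system = S100A4 monomer protein | buffer or medium = HEPES pH 7.2 with CaCl2, KCl, NaCl, DTT, Triton | benchmarks = neutral control DMSO, positive control TFP | also added = fluorescent myosin IIA peptide, 5 nM | compound dosing = one concentration per compound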
* marks the source's active call; other numbers are inactive results; i = inactive; . = not tested or not shown; + = active, no number.

SMILES | ERAP1 inh | Ecoli rRNA inh | CASP6 VEID inh | ARNT-TACC3 inh | PGC1a acetyl inh | S100A4 inh HTS
Cc1cc(SCC(=O)c2ccc(O)c(O)c2)n2nc(C)c(-c3ccccc3)c2n1 | 1 | -54 | 39* | 3 | -6 | -5
C[C@H]1CN([C@@H](C)CO)C(=O)Cc2cc(NS(=O)(=O)c3ccccc3)ccc2O[C@@H]1CN(C)C(=O)Nc1ccc2c(c1)OCO2 | . | -7 | . | . | -2 | .
CCCC#Cc1ccc([C@H]2[C@@H](CO)N(C(C)=O)[C@H]2CNC(=O)C2CCCC2)cc1 | -4 | 1 | 2 | . | . | -3
CCC(=O)N1[C@@H](CO)[C@@H]2c3ccccc3N(C(=O)Nc3cccc(Cl)c3)C[C@@H]21 | 0 | -1 | 4 | -2 | -3 | 2
O=C1NC[C@H](CCCCN2C[C@H](Cc3ccccc3)N(CCc3ccc(O)cc3)C(=O)C2=O)N(CC2CCCCC2)C1=O | . | -30* | 5 | . | . | -11
COc1ccc2c3c([nH]c2c1)[C@@H](CO)N(Cc1nccs1)CC31CN(C(=O)C2CCCCC2)C1 | . | -1 | . | . | . | .
C[C@@H]1COCn2nncc2CC[C@H](Cc2ccccc2)C(=O)N1 | . | 4 | . | . | . | .
Cc1ccc(Cl)cc1NC(=O)CSc1sc2c(O)cc(=O)[nH]c2c1C#N | 2 | 7 | 44* | . | -23 | -7
CCOC(=O)c1c(NC(=O)COC(=O)CCNS(=O)(=O)c2ccccc2)sc(C(=O)NC)c1C | 38* | -8 | -2 | 7 | 0 | -2
O=C(NC(=S)NNC(=O)c1cnccn1)c1ccc(Cl)cc1 | -1 | 7 | -3 | 54* | -3 | -2
CCC(=O)N1C[C@@H]2[C@H](c3ccccc31)[C@@H](CO)N2C(=O)CC | 0 | -3 | -4 | 0 | 13 | 73*
CC1Cc2ccccc2N1C(=O)COC(=O)c1cccc(Br)c1 (stereo unspecified) | -10 | -32* | -1 | 0 | 4 | -5
C[C@H]1CN([C@@H](C)CO)S(=O)(=O)c2ccc(C3=CCCCC3)cc2O[C@H]1CN(C)S(=O)(=O)c1cn(C)cn1 | 2 | -2 | -2 | 2 | -12 | 26
O=C(CSc1ccsc1[N+](=O)[O-])Nc1cc(F)ccc1F | 10 | 2 | 36* | . | . | 2
C[C@H](CO)N1C[C@H](C)[C@H](CN(C)CC2CCCCC2)OCCCC[C@H](C)Oc2ccc(NC(=O)NC3CCCCC3)cc2C1=O | . | 1 | . | 1 | -2 | .
CCCNC(=O)Nc1ccc2c(c1)C(=O)N(C)C[C@H](OC)[C@H](C)CN(CC1CCCC1)[C@H](C)CO2 | . | 2 | . | . | 1 | .
Cc1ncc(CO)c(/C=N/NC(=O)c2ccoc2C)c1O | 0 | 8 | -3 | . | 8 | -2
O=C(c1ccncc1)N1C[C@@H]2[C@H](c3ccccc31)[C@@H](CO)N2C(=O)c1ccncc1 | -2 | 2 | -2 | -2 | 9 | -25
O=C(NCc1cccc(F)c1)[C@@H]1[C@@H](CO)[C@@H]2Cn3c(cccc3=O)[C@H]1N2C(=O)c1cnccn1 | -4 | 1 | -2 | + | . | 7
C[C@@H]1CN([C@@H](C)CO)C(=O)c2cc(N(C)C)ccc2O[C@H]1CN(C)S(=O)(=O)c1cn(C)cn1 | 4 | 3 | -1 | -3 | 4 | -6
O=C(/C=C/C(=O)N1CCc2ccccc2C1)N1CCc2ccccc2C1 | -1 | -22* | 7 | . | . | -3
COc1ccc(C(=O)N/N=C/c2c(C)[nH]c(=O)[nH]c2=O)cc1 | -5 | 23 | -6 | 38* | 2 | -5
C[C@H](CO)N1C[C@H](C)[C@@H](CN(C)S(C)(=O)=O)Oc2ccc(NC(=O)CCCCCC(=O)Nc3ccccc3N)cc2CC1=O | -2 | 7 | 2 | 6 | 8 | 3
O=C(C[C@H]1CC[C@@H](NC(=O)Nc2cc(F)ccc2F)[C@H](CO)O1)Nc1ccc(-c2ccccc2)cc1 | 0 | -7 | 2 | 48* | -1 | 1
O=C(COC(=O)C12CC3CC(CC(O)(C3)C1)C2)NCCc1ccc(Cl)cc1 | -5 | -20* | 1 | . | 4 | -3
SMILES | ERAP1 inh | Ecoli rRNA inh | CASP6 VEID inh | ARNT-TACC3 inh | PGC1a acetyl inh | S100A4 inh HTS
Cc1cc2c(=Cc3ccc(N(C)C)cc3)c3ccccc3n2[n+]1C | 7 | -48 | -4 | 33 | . | -131
N#C/C(C(=O)NCCc1ccccc1)=C1/N=C(NC(=O)c2cccs2)c2ccccc21 | 10 | 15 | -1 | 0 | . | -7
Cc1cccc(S(=O)(=O)N2CC[C@@H]3[C@H]2c2cc(-c4ccccc4F)ccc2N(C)[C@H]3CO)c1 | 0 | 3 | 2 | -2 | -16 | 0
C[C@@H]1CN([C@H](C)CO)C(=O)c2cc(NC(=O)Nc3ccc(F)cc3)ccc2O[C@@H](C)CCCCO[C@H]1CN(C)C(=O)NC1CCCCC1 | -1 | 4 | -1 | 5 | 0 | -2
COc1ccc(S(=O)(=O)N(Cc2cccnc2)Cc2cc3ccccc3[nH]c2=O)cc1 | 0 | -29* | 3 | 3 | 6 | -2
O=C(O)c1ccc(N/N=C/C2=C(N3CCOCC3)C(=C\c3ccccc3)/CC2)cc1 | 10 | -36* | 12 | -2 | -11 | -14
COc1ccc(CCNC(=O)c2cc3c(=O)n4ccccc4nc3n(C3CCCCC3)c2=N)cc1OC | -3 | -20* | -6 | 2 | -41 | -2
COc1ccc(C(=O)Nc2ccc(S(=O)(=O)N3CCCC3)cc2)cc1 | -1 | -32* | 1 | -4 | -8 | -11
COc1ccc(Cl)cc1-n1c(=S)sc2c(=O)[nH]c(SCC(=O)C(C)(C)C)nc21 | -7 | -24* | 7 | 1 | 2 | -2
CC(C)C#Cc1ccc([C@@H]2[C@H](CO)N3C(=O)CN(C(=O)NC4CCCC4)C[C@@H]23)cc1 | -1 | -1 | 2 | . | 107* | -38
COC(=O)C1=C(C)N(Cc2ccc(Br)cc2)C(=S)NC1c1cccc(OC)c1 (stereo unspecified) | 5 | 0 | -1 | . | . | -16
COc1ccc(NC(=O)Nc2ccc3c(c2)C(=O)N([C@H](C)CO)C[C@@H](C)[C@H](CN(C)C)O3)cc1 | 0 | 3 | 1 | -12 | 1 | 3
CC(C)NC(=O)N(C)C[C@@H]1Oc2c(N)cccc2C(=O)N(C)C[C@H]1C | . | 1 | . | . | . | .
Cc1c(/C(O)=C2\C(=O)C(=O)N(CCN(C)C)C2c2cccnc2)cnn1-c1ccccc1 (stereo unspecified) | . | . | . | -10 | -2 | .
O=C(NNC(=S)Nc1ccc(F)cc1)C1CC1c1ccc(Cl)cc1 (stereo unspecified) | -1 | -52* | 1 | 13 | . | 1
Nc1nc(NC(=O)Cc2ccccc2)nn1-c1ccccc1 | . | . | . | 48* | -2 | .
CNC(=O)COC(=O)c1cc(-c2ccccc2)nn1-c1ccccc1 | -2 | -27* | . | -1 | -10 | -4
